The source of these data is ChEMBL document CHEMBL1154107, “Inhibitors of VIM-2 by screening pharmacologically active and click-chemistry compound libraries” (Bioorg Med Chem, 2009).

A word on the IC50: it is the concentration that gives 50% inhibition. Low values mean greater potency in that assay, high ones weaker potency in that assay. One may read the Ki as the dissociation constant of the complex between target and ligand, obtained from inhibition or displacement. High values mean weaker binding, low ones tighter binding. Broadly, the inhibition is the share of the control response that was lost under treatment. A lower inhibition goes with little suppression. A word on the MIC: it is the lowest concentration that inhibits growth of the organism.

Values after ≈ are worked out from the molar mass of the structure shown. Active and inactive are the calls of the source. No cut-off for these calls is given here.

Assay [1] can be described thus: Inhibition of VIM2 using nitrocefin as substrate after 15 mins by microtiter plate assay.
Assay [2] can be described thus: Inhibition of IMP1 using nitrocefin as substrate after 15 mins by microtiter plate assay.
Assay [3] in a line: Inhibition of VIM2 using CCF2 as substrate after 15 mins by FRET assay.
Assay [4] is described as follows: Inhibition of IMP1 in Escherichia coli.
Assay [5] can be described thus: Inhibition of VIM2 using nitrocefin as substrate at 56 uM after 15 mins by microtiter plate assay.
Assay [6] can be described thus: Inhibition of VIM2 using nitrocefin as substrate by rapid dilution method.
A short description of assay [7]: Inhibition of VIM2 using CCF2 as substrate at 44 uM after 15 mins by FRET assay. A digest of the protocol: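 VIM-2 (0.1 nM final) in 50 mM HEPES, 50 μM ZnSO4, 0.05% Brij 35, pH 7.1, preincubated 15 min at RT with compound; CCF2-FA added to 10 μM, 25 min at RT, stopped with EDTA. Ratiometric fluorescence read at excitation 409 nm, emission 460/535 nm. Triplicate ten-point 1:3 dilutions; IC50 from four-parameter fit of ratio data.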

The nature of assay [8]: Inhibition of IMP1 using nitrocefin as substrate at 56 uM after 15 mins by microtiter plate assay.
The nature of assay [9]: Inhibition of TEM-1 using nitrocefin as substrate after 15 mins by microtiter plate assay.
Assay [10] can be described thus: Inhibition of TEM-1 using nitrocefin as substrate at 25 uM after 15 mins by microtiter plate assay.
A short description of assay [11]: Inhibition of Enterobacter cloacae AmpC using nitrocefin as substrate after 15 mins by microtiter plate assay.
The next assay concerns Enterobacter cloacae. The experiment in a line: Inhibition of Enterobacter cloacae AmpC using nitrocefin as substrate at 25 uM after 15 mins by microtiter plate assay.
Assay [12] has as its system Escherichia coli. As to the kind of experiment: Antibacterial activity against imipenem-non resistant Escherichia coli BL21(DE3) after 18 hrs by twofold serial broth dilution method. Format: functional. The method, boiled down:
(§1)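 Two-fold serial broth dilution MIC per CLSI, 10-point dilutions in Iso-Sensitest broth, 2 mL tubes. BL21 grown 5 h at 37°C in LB (kanamycin 30 μg/mL for pET-9a VIM-2 transformants). Inoculum 5 × 10^5 CFU/mL; shaken ≥18 h at 37°C aerobically.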
Background: In broth dilution the organism is exposed to a series of concentrations in liquid medium.

Assay [13] has as its system Escherichia coli. As to the kind of experiment: Antibacterial activity against imipenem-resistant Escherichia coli BL21(DE3) expressing VIM2 gene after 18 hrs by twofold serial broth dilution method. Format: functional. The method, boiled down:
as §1

Assay [14] deals with Escherichia coli BL21(DE3). As to the kind of experiment: Inhibition of VIM2 in imipenem-resistant Escherichia coli BL21(DE3) assessed as potentiation of imipenem-induced bactericidal activity at 50 uM after 18 hrs by twofold serial broth dilution method.
For assay [15], the system named is Escherichia coli BL21(DE3). The experiment in a line: (§2) Inhibition of VIM2 in imipenem-resistant Escherichia coli BL21(DE3) assessed as potentiation of imipenem-induced bactericidal activity at […] after 18 hrs by checkerboard microdilution method.
Assay [16] deals with Escherichia coli. As to the kind of experiment: Bactericidal activity against imipenem-resistant Escherichia coli BL21(DE3) expressing VIM2 gene at […] after 24 hrs by broth microdilution method. In kind it is functional.
Assay [17] deals with Escherichia coli. As to the kind of experiment: Bactericidal activity against imipenem-non resistant Escherichia coli BL21(DE3) at […] after 24 hrs by broth microdilution method. Format: functional.
In assay [18] the test system is Escherichia coli. The experiment in a line: Bacteriostatic activity against imipenem-resistant Escherichia coli BL21(DE3) expressing VIM2 gene at […] after 24 hrs by broth microdilution method. In kind it is functional.
The test system of assay [19] is Escherichia coli. As to the kind of experiment: Bacteriostatic activity against imipenem-non resistant Escherichia coli BL21(DE3) at […] after 24 hrs by broth microdilution method. In kind it is functional.
In assay [20] the test system is Escherichia coli BL21(DE3). The assay is described as §2. The source holds these as a separate data set.
Assay [21] relates to Escherichia coli BL21(DE3). As to the kind of experiment: Inhibition of VIM2 in imipenem-resistant Escherichia coli BL21(DE3) assessed as potentiation of imipenem-induced bactericidal activity at 4.2 ug/mL after 18 hrs by checkerboard microdilution method. The method, boiled down:
(§3)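 Checkerboard in 96-well plates, 0.2 mL. […] BL21/VIM-2 pre-grown 5 h at 37°C with kanamycin; inoculum 1 × 10^6 CFU/mL. Shaken ≥18 h at 37°C. MIC read per CLSI; synergy by ΣFIC; QC strain ATCC 35218.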

Assay [22] is described as follows: Inhibition of VIM2 using CCF2 as substrate at 36 uM after 15 mins by FRET assay. A digest of the protocol: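 FRET endpoint assay in 50 mM HEPES, 50 μM ZnSO4, 0.05% Brij 35, pH 7.1. VIM-2 (0.1 nM final) preincubated 15 min at RT with compound. CCF2-FA added to 10 μM final, 25 min at RT, stopped with EDTA. Excitation 409 nm, emissions 460 and 535 nm, read as ratio. Triplicate dilution series starting at 56 μM nominal.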

A short description of assay [23]: Inhibition of VIM2 using nitrocefin as substrate at 15 uM after 15 mins by microtiter plate assay.
Assay [24] in a line: Inhibition of IMP1 using nitrocefin as substrate at 140 uM after 15 mins by microtiter plate assay.
Assay [25] has as its system Escherichia coli. As to the kind of experiment: Selectivity ratio of MIC for imipenem-resistant Escherichia coli BL21(DE3) expressing VIM2 gene to MIC for imipenem-non resistant Escherichia coli BL21(DE3). Format: functional.
Assay [26] relates to Escherichia coli. The experiment in a line: Bactericidal activity against imipenem-resistant Escherichia coli BL21(DE3) expressing VIM2 gene at […] up to 6 hrs by broth microdilution method. Format: functional.
The test system of assay [27] is Escherichia coli. As to the kind of experiment: Bactericidal activity against imipenem-non resistant Escherichia coli BL21(DE3) at […] up to 6 hrs by broth microdilution method. Format: functional.
In assay [28] the test system is Escherichia coli. As to the kind of experiment: Bactericidal activity against imipenem-resistant Escherichia coli BL21(DE3) expressing VIM2 gene at […] after 6 hrs by broth microdilution method. Format: functional.
Assay [29] concerns Escherichia coli. As to the kind of experiment: Bactericidal activity against imipenem-non resistant Escherichia coli BL21(DE3) at […] after 6 hrs by broth microdilution method. Format: functional.
Assay [30] has as its system Escherichia coli BL21(DE3). As to the kind of experiment: Inhibition of VIM2 in imipenem-resistant Escherichia coli BL21(DE3) assessed as potentiation of imipenem-induced bactericidal activity at 8.9 ug/mL after 18 hrs by checkerboard microdilution method. A digest of the protocol:
as §3

The subject of assay [31] is Escherichia coli BL21(DE3). As to the kind of experiment: Inhibition of VIM2 in imipenem-resistant Escherichia coli BL21(DE3) assessed as potentiation of imipenem-induced bactericidal activity at 4.5 ug/mL after 18 hrs by checkerboard microdilution method. The method, boiled down:
as §3

With `O=C(O)CC(Cc1ccccc1Cl)C(=O)O` (stereo not given), the IC50 in assay [1] came to 33 µM; in assay [2] it was 1.6 µM; in assay [3], 50 µM. Further, the Ki in assay [2] was 1.6 µM; in assay [4], 3.3 µM.

In the case of `O=S(=O)(NCc1[nH]nnc1CN1CCN(c2ccc(Cl)c(Cl)c2)CC1)c1ccc(I)cc1`, the IC50 in [1] was greater than 56 µM. Also, the inhibition in [5] is 5%.

As to `C#CCCOCc1nn[nH]c1CNS(=O)(=O)c1ccc(I)cc1`, the IC50 was 3.3 µM in assay [1]; greater than 56 µM in [2]; 1.3 µM in assay [3]; greater than 25 µM in [9]; greater than 25 µM in assay [11]. For the same compound, the affinity in assay [6] corresponds to a Ki of 0.41 µM. Moreover, the inhibition in assay [5] was 79%; in assay [7], 76%; in [8], 0%; in assay [10] it was 0%; in the assay on Enterobacter cloacae it was 0%. Moreover, the MIC against Escherichia coli [12] and with Escherichia coli [13] was greater than 60 µg/mL in each case. Also, the result in [14] was inactive.

`C[C@@H](O)[C@H]1C(=O)N2C(C(=O)O)=C(SCCNC=N)C[C@H]12` [IMIPENEM ANHYDROUS] yielded an MIC with Escherichia coli [12] of 0.2 µg/mL (≈ 0.668 µM).

In the case of `COCc1nn[nH]c1CNS(=O)(=O)c1ccc(I)cc1`, the IC50 in assay [1] is 7.3 µM; in [2], greater than 56 µM; in [3] it was 4.1 µM; in [9], greater than 25 µM; in [11], greater than 25 µM. Besides, in assay [6], the Ki is 1.41 µM. Besides, the inhibition in assay [5] worked out at 74%; in [7] it was 90%; in assay [8], 0%; in assay [10], 0%; in the assay on Enterobacter cloacae, 0%. Also, the MIC against Escherichia coli [12] and against Escherichia coli [13] was greater than 60 µg/mL in each case. Moreover, in [14], the result was inactive.

In turn, `Cn1cc(Cc2nn[nH]c2CNS(=O)(=O)c2ccc(I)cc2)c2ccccc21` had an IC50 in assay [1] greater than 56 µM. Moreover, in assay [5], the inhibition amounted to 11%.

`CC1(C)OCC(COCc2nn[nH]c2CNS(=O)(=O)c2ccc(I)cc2)O1` (stereo not given) displayed an IC50 in [1] greater than 56 µM. Besides, the inhibition in [5] came to 31%.

In the case of `Cc1ccc(Cl)cc1N1CCN(Cc2nn[nH]c2CNS(=O)(=O)c2ccc(I)cc2)CC1`, the IC50 in assay [1] was greater than 56 µM. This compound also had an inhibition in [5] of 0%.

In the case of `O=C1c2c(O)ccc(O)c2C(=O)c2c(NCCNCCO)ccc(NCCNCCO)c21`, the result in assay [14], in assay [15], in assay [20] and in [21] was Active. Further, the outcome with Escherichia coli [16], with Escherichia coli [17], in the assay with Escherichia coli [18] and with Escherichia coli [19] was inactive.

In the case of 4-CHLOROMERCURIBENZOIC ACID, the IC50 in assay [9] and in assay [11] was greater than 25 µM each time.

Turning to 4-[sequence] ACID, the inhibition in [22] is 83%; in assay [23], 80%; in assay [24], 0%; in assay [10], 0%; in the assay on Enterobacter cloacae it was 0%. The MIC in the assay with Escherichia coli [12] and against Escherichia coli [13] was 17.9 µg/mL each time. In addition, the Ratio in the assay with Escherichia coli [25] was found to be 9. The result (in assay [14]; in assay [15]; with Escherichia coli [26]; in the assay on Escherichia coli [27]; in assay [30]; in assay [31]) was Active. The result in the assay on Escherichia coli [28], in the assay on Escherichia coli [29], in the assay with Escherichia coli [18] and in the assay on Escherichia coli [19] was inactive.
